Assay results from ChEMBL document CHEMBL3632584, “Further Optimization and Evaluation of Bioavailable, Mixed-Efficacy μ-Opioid Receptor (MOR) Agonists/δ-Opioid Receptor (DOR) Antagonists: Balancing MOR and DOR Affinities” (J Med Chem, 2015).
The source made the active and inactive calls.

What was measured:
[1] = biological target: T1, Mu-type opioid receptor (Rattus norvegicus, UniProt P33535); assay: Displacement of [3H]diprenorphine from rat mu-opioid receptor expressed in C6 cell membrane for 1 hr by liquid scintillation counting analysis; format: cell membranes
T1 sequence (P33535 whole entry): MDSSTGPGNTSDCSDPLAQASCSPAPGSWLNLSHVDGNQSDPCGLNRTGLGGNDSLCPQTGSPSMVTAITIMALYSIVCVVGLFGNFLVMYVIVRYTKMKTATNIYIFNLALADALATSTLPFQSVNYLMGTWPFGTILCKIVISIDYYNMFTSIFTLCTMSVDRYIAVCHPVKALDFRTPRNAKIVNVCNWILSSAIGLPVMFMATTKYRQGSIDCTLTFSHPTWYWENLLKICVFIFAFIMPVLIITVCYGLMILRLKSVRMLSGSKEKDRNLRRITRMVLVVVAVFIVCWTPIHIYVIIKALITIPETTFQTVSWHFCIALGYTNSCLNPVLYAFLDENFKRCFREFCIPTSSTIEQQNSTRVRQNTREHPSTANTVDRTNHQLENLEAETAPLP

[2] = biological target: T2, Delta-type opioid receptor (Rattus norvegicus, UniProt P33533); assay: Displacement of [3H]diprenorphine from rat delta-opioid receptor expressed in C6 cell membrane for 1 hr by liquid scintillation counting analysis; format: cell membranes
T2 sequence (P33533 whole entry): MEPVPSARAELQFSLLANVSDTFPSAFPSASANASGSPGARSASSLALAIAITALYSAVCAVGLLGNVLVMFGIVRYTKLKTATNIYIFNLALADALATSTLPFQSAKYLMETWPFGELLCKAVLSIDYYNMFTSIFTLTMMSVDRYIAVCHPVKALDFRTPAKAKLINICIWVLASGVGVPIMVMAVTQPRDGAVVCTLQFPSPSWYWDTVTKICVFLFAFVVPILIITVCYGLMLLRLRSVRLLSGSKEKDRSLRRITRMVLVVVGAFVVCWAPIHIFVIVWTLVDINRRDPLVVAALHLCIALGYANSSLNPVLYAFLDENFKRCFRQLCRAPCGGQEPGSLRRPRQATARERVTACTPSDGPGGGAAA

[3] = biological target: T3, Kappa-type opioid receptor (Homo sapiens, UniProt P41145); assay: Displacement of [3H]diprenorphine from human kappa-opioid receptor expressed in CHO cell membrane for 1 hr by liquid scintillation counting analysis; format: cell membranes
T3 sequence (P41145 whole entry): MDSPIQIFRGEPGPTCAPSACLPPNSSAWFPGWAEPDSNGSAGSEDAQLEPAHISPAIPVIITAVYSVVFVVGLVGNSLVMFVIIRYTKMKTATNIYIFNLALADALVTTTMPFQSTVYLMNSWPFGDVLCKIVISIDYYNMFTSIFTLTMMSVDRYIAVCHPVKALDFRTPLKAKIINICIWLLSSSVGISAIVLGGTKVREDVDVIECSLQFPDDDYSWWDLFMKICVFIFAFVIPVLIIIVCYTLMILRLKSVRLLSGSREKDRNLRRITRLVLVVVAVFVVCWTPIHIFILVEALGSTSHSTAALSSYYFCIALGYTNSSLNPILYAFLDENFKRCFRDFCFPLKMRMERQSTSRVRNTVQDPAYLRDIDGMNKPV
In short: (§1)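 Competition for 0.2 nM [3H]diprenorphine in membranes (20 µg protein) from C6 cells with rat MOR or DOR, or CHO cells with human KOR. 50 mM Tris-HCl pH 7.4, 1 h at room temperature, then GF/C filtration, five buffer washes, scintillation counting. Nonspecific binding set with 10 µM naloxone. Ki from logistic fit. Mean ± S.E.M., ≥3 assays in duplicate. DOR/MOR ratio taken from the Ki values.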

[4] = species: Rattus norvegicus; assay: Selectivity ratio, ratio of Ki for rat delta-opioid receptor to Ki for rat mu-opioid receptor; in short: as §1
[5] = biological target: T1, Mu-type opioid receptor; assay: Agonist activity at rat mu-opioid receptor expressed in C6 cell membrane assessed as [35S]GTPgammaS binding for 1 hr by liquid scintillation counting analysis; format: functional, cell membranes
[6] = biological target: T2, Delta-type opioid receptor; assay: Agonist activity at rat delta-opioid receptor expressed in C6 cell membrane assessed as [35S]GTPgammaS binding for 1 hr by liquid scintillation counting analysis; format: functional, cell membranes
[7] = biological target: T3, Kappa-type opioid receptor; assay: Agonist activity at human kappa-opioid receptor expressed in CHO cell membrane assessed as [35S]GTPgammaS binding for 1 hr by liquid scintillation counting analysis; format: functional, cell membranes
[8] = biological target: Mu-type opioid receptor (Rattus norvegicus) (UniProt P33535); assay: Agonist activity at rat mu-opioid receptor expressed in C6 cell membrane assessed as [35S]GTPgammaS binding for 1 hr by liquid scintillation counting analysis relative to 10 uM DAMGO; format: functional, cell membranes
Sequence of Mu-type opioid receptor (Rattus norvegicus) (P33535 whole entry): as the sequence (P33535 whole entry) above

[9] = biological target: Delta-type opioid receptor (Rattus norvegicus) (UniProt P33533); assay: Agonist activity at rat delta-opioid receptor expressed in C6 cell membrane assessed as [35S]GTPgammaS binding for 1 hr by liquid scintillation counting analysis relative to 10 uM DPDPE; format: functional, cell membranes
Sequence of Delta-type opioid receptor (Rattus norvegicus) (P33533 whole entry): as the sequence (P33533 whole entry) above

[10] = biological target: T3, Kappa-type opioid receptor; assay: Agonist activity at human kappa-opioid receptor expressed in CHO cell membrane assessed as [35S]GTPgammaS binding for 1 hr by liquid scintillation counting analysis relative to 10 uM U69593; format: functional, cell membranes
[11] = tested on: Mus musculus; assay: Antinociceptive activity in C57BL/6 mouse assessed as tail withdrawal latency upto 10 mg/kg, ip measured after 30 mins by warm water tail withdrawal assay; format: functional, organism-based
[12] = tested on: Plasma; assay: Stability in C57BL/6 mouse plasma after 30 mins; format: ADME, cell-free; details: 0.5 h
[13] = tested on: Mus musculus; assay: Antinociceptive activity in C57BL/6 mouse assessed as tail withdrawal latency time at 10 mg/kg, ip measured after 30 mins by warm water tail withdrawal assay; format: functional
[14] = tested on: Mus musculus; assay: Antinociceptive activity in C57BL/6 mouse assessed as time duration of action at 10 mg/kg, ip measured after 30 mins by warm water tail withdrawal assay; format: functional
In short: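 Male C57BL/6 mice given a single 10 mg/kg ip dose. Tail withdrawal from 50 °C water, 20 s cutoff, measured at varying times after dosing to follow duration of action. n=6.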

[15] = tested on: Mus musculus; assay: Antinociceptive activity in ip dosed C57BL/6 mouse assessed as tail withdrawal latency measured 30 mins after drug challenge by warm water tail withdrawal assay; format: functional; details: for ED50: C57BL/6, Tail, 0.5 h
[16] = tested on: Mus musculus; assay: Antinociceptive activity in ip dosed C57BL/6 mouse assessed as tail withdrawal latency pretreated with 1 mg/kg naltrexone for 30 mins measured 30 mins after drug challenge by warm water tail withdrawal assay; format: functional; details: C57BL/6, Tail
In short: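 Male C57BL/6 mice pretreated ip with 1 mg/kg naltrexone or saline 30 min before cumulative ip dosing to 3.2, 10 and 32 mg/kg. Tail withdrawal latency from 50 °C water, 20 s cutoff, read 30 min after each dose. ED50 from the dose-response.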

SMILES | Ki [1] | Ki [2] | Ki [3] | Ratio Ki [4] | EC50 ([5]; read-out: EC50) | EC50 ([6]; c6) | EC50 ([7]; cho) | Activity [8] | Activity [9] | Activity [10] | Activity [11] | Stability [12] | EC50 ([6]; read-out: EC50) | EC50 ([7]; read-out: EC50) | Time [13] | Time [14] | Activity [15] | ED50 [15] | ED50 [16] | EC50 ([5]; c6)
CC(=O)N1CC[C@@H](NC(=O)[C@@H](N)Cc2c(C)cc(O)cc2C)c2cc(Cc3cccc4ccccc34)ccc21 | 0.06 nM | 1.3 nM | 4.3 nM | 22 | 0.48 nM | Not Active | Not Active | 70% | inactive | inactive | inactive | Stable |  |  |  |  |  |  |  | 
CC(=O)N1CC[C@@H](NC(=O)[C@@H](N)Cc2c(C)cc(O)cc2C)c2cc(Cc3ccccc3)ccc21 | 0.13 nM | 1.8 nM | 87 nM | 14 | 6 nM |  |  | 76% | 26% | 29% | inactive |  | 68 nM | > 1300 nM |  |  |  |  |  | 
Cc1cc(O)cc(C)c1C[C@H](N)C(=O)N[C@@H]1CCCc2ccc(Cc3cccc4ccccc34)cc21 | 0.39 nM | 5 nM | 63 nM | 13 | 14 nM | Not Active | Not Active | 58% | inactive | inactive | inactive |  |  |  |  |  |  |  |  | 
CC(=O)N1CC[C@@H](NC(=O)[C@@H](N)Cc2c(C)cc(O)cc2C)c2cc(CC3CCc4ccccc43)ccc21 (mixture of isomers) | 0.03 nM | 0.84 nM | 15 nM |  | 15 nM | Not Active |  | 39% |  | 26% |  |  |  |  |  |  |  |  |  | 
Cc1cc(O)cc(C)c1C[C@H](N)C(=O)N[C@@H]1CCNc2ccc(CC3CCCCC3)cc21 | 0.043 nM | 3.4 nM | 6.2 nM | 79 | 2.6 nM | Not Active |  | 57% | inactive | 36% | inactive |  |  | 97 nM |  |  |  |  |  | 
Cc1cc(O)cc(C)c1C[C@H](N)C(=O)N[C@@H]1CCCc2ccc(Cc3ccccc3)cc21 | 0.045 nM | 4 nM | 19 nM |  | 2.9 nM | Not Active | Not Active | 64% |  |  |  |  |  |  | 14 s |  |  |  |  | 
Cc1cc(O)cc(C)c1C[C@H](N)C(=O)N[C@@H]1CCCc2ccc(Cc3ccc4ccccc4c3)cc21 | 0.06 nM | 12 nM | 92 nM |  | 4.4 nM | Not Active | Not Active | 72% |  |  | inactive |  |  |  |  |  |  |  |  | 
Cc1cc(O)cc(C)c1C[C@H](N)C(=O)N[C@@H]1CCNc2ccc(Cc3cccc4ccccc34)cc21 |  |  |  |  |  |  |  | 93% | 15% |  |  |  |  |  |  |  |  |  |  | 
Cc1cc(O)cc(C)c1C[C@H](N)C(=O)N[C@@H]1CCNc2ccc(Cc3ccc4ccccc4c3)cc21 |  |  |  |  |  |  |  | 96% | inactive | inactive |  |  |  |  | 10 s |  |  |  |  | 
CC(=O)N1CC[C@@H](NC(=O)[C@@H](N)Cc2c(C)cc(O)cc2C)c2cc(Cc3ccc4ccccc4c3)ccc21 | 0.04 nM | 0.23 nM | 48 nM | 6 | 0.93 nM | Not Active | Not Active | 87% | inactive | inactive |  | Stable |  |  |  | >3 h | Dose-dependent effect | 4.72 mg/kg | 15.1 mg/kg | 
Cc1cc(O)cc(C)c1C[C@H](N)C(=O)N[C@@H]1CCNc2ccc(CC3Cc4ccccc4C3)cc21 |  |  |  | 26 |  |  | Not Active | 86% | inactive | 38% | inactive |  |  |  |  |  |  |  |  | 
Cc1cc(O)cc(C)c1C[C@H](N)C(=O)N[C@@H]1CCCc2ccc(CC3CCCCC3)cc21 |  | 14 nM | 20 nM | 117 |  | Not Active |  | inactive | inactive | 25% |  |  |  | 350 nM |  |  |  |  |  | Not Active
CC(=O)N1CC[C@@H](NC(=O)[C@@H](N)Cc2c(C)cc(O)cc2C)c2cc(CC3CCCCC3)ccc21 | 0.03 nM | 0.32 nM | 8.4 nM | 11 | 0.61 nM |  |  | 70% | 26% | 33% | inactive |  | 14 nM | 240 nM |  |  |  |  |  | 
Cc1cc(O)cc(C)c1C[C@H](N)C(=O)N[C@@H]1CCNc2ccc(Cc3ccccc3)cc21 |  |  |  |  |  |  |  |  |  |  |  |  |  |  |  | >1 h |  |  |  | 
CC(=O)N1CC[C@@H](NC(=O)[C@@H](N)Cc2c(C)cc(O)cc2C)c2cc(CC3Cc4ccccc4C3)ccc21 | 0.05 nM | 0.44 nM | 12 nM | 9 | 0.56 nM | Not Active |  | 84% | inactive | 60% |  |  |  | 610 nM | 11 s |  |  |  |  | 
Cc1cc(O)cc(C)c1C[C@H](N)C(=O)N[C@@H]1CCNc2ccc(CC3CCc4ccccc43)cc21 (mixture of isomers) | 0.05 nM | 6.8 nM | 19 nM |  | 9 nM | Not Active |  | 16% |  | 52% |  |  |  | 180 nM |  |  |  |  |  | 
CN1CC[C@]23c4c5ccc(O)c4O[C@H]2[C@@H](O)C=C[C@H]3[C@H]1C5 [MORPHINE] |  |  |  |  |  |  |  |  |  |  |  |  |  |  |  |  |  | 4.73 mg/kg |  | 
